Experimental data from different studies.
Target: Serine/threonine-protein kinase PAK 3 (PAK3, Homo sapiens, UniProt O75914)

Structure (SMILES)	read-out	action	technique	tested at	endpoint	result
Cc1ccc(C(=O)Nc2ccc(CN3CCN(C)CC3)c(C(F)(F)F)c2)cc1C#Cc1cnc2cccnn12	enzyme activity	inhibitor		23.5 nM	remaining activity	3.6%
N[C@H]1CCN(c2nccc(-c3cnn4ncccc34)n2)C1	binding			1 µM	remaining binding	100%
Nc1ncnc2occ(-c3ccc(NC(=O)Nc4cc(C(F)(F)F)ccc4F)cc3)c12	cell-free assay	inhibitor		20 µM	remaining signal	14%
O=C1Nc2ccc(Cl)cc2C1=Cc1cc(Cl)c(O)c(Cl)c1	cell-free assay			0.5 µM	remaining signal	94.3%
O=C(Nc1cnn(-c2csc(C(=O)NC3COC3)c2)c1)Nc1c(F)cccc1Cl	enzyme activity	inhibitor		5 µM	remaining activity	64.2%
COc1cc2ncnc(Nc3ccc(Oc4ccccc4)c(C)c3C)c2cc1OC	enzyme activity	inhibitor		1 µM	inhibition	10%
COc1cc2ncnc(Nc3ccc(F)c(Cl)c3)c2cc1OCCCN1CCOCC1	cell-free assay			0.5 µM	remaining signal	106%
COc1ccccc1N1CCN(c2ncnc3[nH]nc(Br)c23)CC1	enzyme activity	inhibitor		1 µM	inhibition	-12%
CCCOc1ccc([C@H]2[C@H](C(=O)O)[C@@H](c3ccc4c(c3)OCO4)CN2CC(=O)Nc2c(CC)cccc2CC)cc1	cell-free assay		competition with immobilised ligand	1 µM	remaining binding	100%
N#CCCc1ccc2c(c1)-c1[nH]c3ccc([N+](=O)[O-])cc3c1CC(=O)N2	cell-free assay			0.5 µM	remaining signal	97.1%
Cn1cc(Cl)c2c(Oc3c(F)cc(Nc4cc(Cl)nc(N)n4)cc3F)ccnc21	cell-free assay		competition with immobilised ligand	0.1 µM	remaining binding	100%
CC(C)(O)[C@H]1CC[C@H](Nc2ccc3ncc(-c4cccc(C(F)(F)F)c4)n3n2)CC1	enzyme activity	inhibitor		1 µM	remaining activity	94.2%
COc1cc(-c2cn(C3CCc4ccccc4N(CC(F)(F)F)C3=O)nn2)ccc1-n1ccc(C)n1 (stereo not drawn)	cell-free assay		competition with immobilised ligand	1 µM	remaining binding	100%
COc1cc2c(Nc3ccc(Br)cc3F)ncnc2cc1OCC1CCN(C)CC1	cell-free assay			0.5 µM	remaining signal	103%
O=C(O)c1cc(-c2ccc(C3CCNCC3)cc2)c2ccc(-c3ccc(C(F)(F)F)cc3)cc2c1	cell-free assay		competition with immobilised ligand	1 µM	remaining binding	100%
Cc1ccc(Nc2nccc(N(C)c3ccc4c(C)n(C)nc4c3)n2)cc1S(N)(=O)=O	enzyme activity	inhibitor		10 µM	inhibition	61%
CCCS(=O)(=O)Nc1ccc(F)c(C(=O)c2c[nH]c3ncc(-c4ccc(Cl)cc4)cc23)c1F	enzyme activity	inhibitor		1 µM	inhibition	< 20%
CN(C)CC#Cc1ccc(OCCCc2sc(N3CCc4cccc(C(=O)Nc5nc6ccccc6s5)c4C3)nc2C(=O)O)c(F)c1	cell-free assay		competition with immobilised ligand	1 µM	remaining binding	97%
